Screening data (PubChem)
OX1R antag-1 = antagonists of human orexin 1 receptor (OX1R); OX1R-expressing cells, FRET antagonist read-out; inhibition, % at 6.6 µM; 330,000 compounds, 1.8% hits; AID 485270, 2010; in the data active = inhibition mostly above about 38%, no sharp cut-off; inactive = mostly below about 40%;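 note: 0% = agonist challenge alone and 100% = reference antagonist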
Target sequence (O43613 whole entry, looked up): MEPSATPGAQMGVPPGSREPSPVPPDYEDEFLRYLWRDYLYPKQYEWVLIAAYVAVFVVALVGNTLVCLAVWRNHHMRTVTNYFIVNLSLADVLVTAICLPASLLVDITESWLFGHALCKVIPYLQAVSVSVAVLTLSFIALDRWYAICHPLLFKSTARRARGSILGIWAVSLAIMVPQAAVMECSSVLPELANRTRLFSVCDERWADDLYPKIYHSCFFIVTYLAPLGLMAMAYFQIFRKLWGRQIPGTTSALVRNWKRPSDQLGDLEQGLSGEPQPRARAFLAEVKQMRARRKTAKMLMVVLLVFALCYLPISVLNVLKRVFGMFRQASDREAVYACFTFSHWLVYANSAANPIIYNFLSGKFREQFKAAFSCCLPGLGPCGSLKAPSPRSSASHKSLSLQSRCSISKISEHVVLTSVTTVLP
OX1R antag-2 = OX1R (HCRTR1) antagonists, primary screen, fluorescence, CHO/OX1R cells, Fluo-8 calcium, orexin A | Orexin/Hypocretin receptor type 1 (Homo sapiens), O43613 | Fluo-8 calcium fluorescence | inhibition, % at 5 µM | 330,000 compounds, 0.43% hits | AID 434989, 2010;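 active = inhibition above its plate's threshold, mean inhibition of all tested compounds on the plate plus 3 SD, cut at about 37% in these data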;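 note: 0% = orexin A challenge wells and 100% = SB-334867-A antagonist wells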
GalR3 antagonist = GalR3 antagonists in HEK293 cells, primary screen, cell-based, fluorescence readout. Galanin receptor type 3 (Homo sapiens), O60755. HEK293 GalR3-CNG cAMP membrane potential fluorescence; galR3 body fused to GalR1 C-terminus. inhibition, % at 3 µM. 360,000 compounds, 0.44% hits. AID 651719, 2012;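 active = inhibition above the screen-wide average plus 3 SD, cut at about 13% in these data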;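 note: forskolin and galanin both at EC90 stimulate the cells; cAMP rise reported by CNG channel membrane potential dye signal; 0% = forskolin plus galanin with DMSO and 100% = forskolin alone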
TAAR1 ag = human TAAR1 agonists, primary screen, Fluo-8 calcium fluorescence, CHO RD-HGA16 cells. Trace amine-associated receptor 1 (Homo sapiens), Q96RJ0. vehicle wells 0%, saturating PEA agonist 100%. activation, % at 3 µM. 360,000 compounds, 0.99% hits. AID 624467, 2012;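 active = activation above the mean activation of all test compounds in the run plus 3 SD, cut at about 38% in these data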
Target sequence (Q96RJ0 whole entry, looked up): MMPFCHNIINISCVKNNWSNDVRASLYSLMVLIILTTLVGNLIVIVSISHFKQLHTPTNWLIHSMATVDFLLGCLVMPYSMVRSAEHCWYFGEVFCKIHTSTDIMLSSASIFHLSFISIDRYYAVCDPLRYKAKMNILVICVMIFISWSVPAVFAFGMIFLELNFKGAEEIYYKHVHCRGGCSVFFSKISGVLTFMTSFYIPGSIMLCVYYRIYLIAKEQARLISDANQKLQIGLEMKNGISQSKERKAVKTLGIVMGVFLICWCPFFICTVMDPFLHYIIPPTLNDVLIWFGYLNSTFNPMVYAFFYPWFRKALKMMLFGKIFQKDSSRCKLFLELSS
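Assay system: CHO-derived RD-HGA16 cells with stable Gα16 and human TAAR1; timing: 17-24 h seeding, 75 min 37 °C dye, 30 min RT; read-out: % activation from peak over basal fluorescence ratio, DMSO-to-PEA scaled; measured by: kinetic Fluo-8 calcium fluorescence; benchmarks: low control DMSO, high control PEA (EC100); doses: 3 µM single concentration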
TAAR1 antagonist = human TAAR1 antagonists, primary screen, Fluo-8 calcium fluorescence, CHO RD-HGA16 cells | Trace amine-associated receptor 1 (Homo sapiens), Q96RJ0 | antagonist | inhibition, % at 3 µM | 360,000 compounds, 1.5% hits | AID 624466, 2012;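 active = inhibition above a per-plate cutoff, the mean inhibition of test compounds on that plate plus 3 SD, cut at about 49% in these data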;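 note: 0% = DMSO plus EC80 beta-PEA response and 100% = DMSO alone without agonist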
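Test system: CHO RD-HGA16 cells bearing hTAAR1 | Reagent: β-PEA, EC80 | Compound dosing: 3 µM, single point | Schedule: Dye loading 75 min at 37 °C, then 30 min room temperature | Signal: Calcium fluorescence with Fluo-8 | Evaluation: Percent inhibition of PEA-evoked calcium signal, max/basal emission ratio | Control set: DMSO-only wells and EC80 β-PEA-stimulated wells | Repeats: Singlicate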
CHO parental Ca = ATP-evoked calcium signal inhibitors, parental CHO, primary screen, counter-screen for OX1R antagonist project, cell-based, fluorescence, Fluo-8 calcium dye; parental CHO-K1, ATP-induced calcium, Fluo-8 fluorescence; inhibition, % at 5.6 µM; 330,000 compounds, 0.63% hits;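 active = inhibition above that plate's mean sample inhibition plus 3 SD, cut at about 26% in these data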;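 note: 0% = ATP-challenged DMSO wells and 100% = DMSO wells without ATP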
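Assay system: parental CHO cells; Read-out basis: percent inhibition of ATP-evoked calcium rise, normalized to controls; Benchmarks: ATP and no-ATP DMSO wells; Compound dosing: single nominal dose of 5.6 µM per compound; Signal: Fluo-8 calcium dye fluorescence; Also added: ATP as calcium-mobilizing challenge; Repeats: singlicate.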
OX1R Ca confirm = OX1R (HCRTR1) antagonists, confirmation, fluorescence, CHO/OX1R cells, Fluo-8 calcium, orexin A; shares compounds with OX1R antag-2; orexin A calcium Fluo-8 fluorescence; inhibition, % at 5 µM; 1,100 compounds, 38% hits; in the data active = inhibition above about 29%;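 note: 0% = agonist challenge alone and 100% = reference antagonist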
CHO Ca triplic = ATP-evoked calcium inhibition in parental CHO, counter-screen for OX1R antagonist project, cell-based, fluorescence, CHO-K1, triplicate; shares compounds with OX1R antag-2; ATP-induced calcium, Fluo-8 fluorescence; inhibition, % at 5.6 µM; 1,100 compounds, 9.3% hits; AID 492965, 2010;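 active = inhibition above a per-plate limit, the mean inhibition of that plate's test compounds plus 3 SD, cut at about 25% in these data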;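 note: 0% = ATP challenge with DMSO and 100% = DMSO without ATP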
OX1R HTRF conf = OX1R (HCRTR1) antagonists, confirmation, cell-based, HTRF. inhibition, % at 6.6 µM. 1,800 compounds, 49% hits. OX1R-expressing cells, HTRF antagonist assay. shares compounds with OX1R antag-1; in the data active = inhibition above about 55%;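 note: CHO cells expressing OX1R stimulated with orexin A at about EC80; 0% = agonist challenge alone and 100% = reference antagonist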
CHO-K1 HTRF = signal inhibition in parental CHO-K1 cells, counter-screen for OX1R antagonist project, cell-based, HTRF; shares compounds with OX1R antag-1; HTRF counterscreen; inhibition, % at 6.6 µM; 1,800 compounds, 48% hits; AID 493232, 2011; in the data active = inhibition above about 17%;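 note: 0% = agonist challenge with vehicle and 100% = vehicle alone without agonist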
The depositor's hits bear a star; x = not tested or not shown. Rows were chosen to be rich in hits. Some 4.2% of all compounds tested hit in one or more screens of this group.

SMILES	OX1R antag-1	OX1R antag-2	GalR3 antagonist	TAAR1 ag	TAAR1 antagonist	CHO parental Ca	OX1R Ca confirm	CHO Ca triplic	OX1R HTRF conf	CHO-K1 HTRF
COc1ccc(CN2CC[C@H]3C=CC[C@@H](C(=O)Nc4ccc(Cl)c(C(F)(F)F)c4)[C@H]3C2=O)cc1OC	86.3*	63.4*	-0.2	13.8	17.3	-25.7	69.8*	-11.9	89.3*	3.0
CCN(CC)c1ccc2cc(-c3nc4ccccc4n3C)c(=O)oc2c1	82.6*	95.1*	-4.4	27.7	55.1*	6.3	84.1*	12.2	88.9*	-6.7
CN(c1ccc(OCC(=O)NCCc2ccccc2)cc1)S(=O)(=O)c1ccc(Cl)cc1	23.4	36.4	-1.5	3.7	11.1	-8.1	25.6	-12.2	x	x
CN(C)/C=C/C1=C([N+](=O)[O-])C(c2cccc([N+](=O)[O-])c2)NC(=O)N1 (configuration not stated)	87.8*	36.3	-8.3	-0.9	-10.8	-7.8	-0.1	0.9	37.4	28.6*
NC(=S)NN=C1CCC(C2CCCCC2)CC1 (configuration not stated)	x	x	-2.6	5.2	-6.3	x	x	x	x	x
NS(=O)(=O)c1cccc(NC(=O)Cc2ccc(Cl)c(Cl)c2)c1	6.6	-0.1	2.3	1.6	23.1	1.7	x	x	x	x
COc1ccccc1C(=O)Nc1nc(-c2ccc(S(=O)(=O)N3CCOCC3)cc2)cs1	88.9*	32.6	94.0*	31.3	69.3*	24.3	56.4*	29.0*	57.9*	15.4
COc1ccc(-c2cc(C(=O)Nc3cc(C)on3)c3ccccc3n2)c(OC)c1	14.9	-1.0	-4.6	5.4	-3.2	-27.5	x	x	x	x
COc1ccc(NC(=O)c2cc3c([nH]c4ccccc43)c(C)n2)cc1	95.6*	26.0	-3.9	1.1	-7.1	2.9	6.7	-0.7	23.9	10.6
CCOC(=O)C(=NC(C)CC)NNc1ccc(Br)cc1 (configuration not stated)	13.1	-25.3	-3.4	5.8	-15.5	-18.2	x	x	x	x
COc1cc(OC)c(NC(=O)c2ccccc2F)cc1Cl	89.0*	30.1	-1.0	2.8	2.6	-6.9	35.0*	-9.2	81.9*	8.7
O=[N+]([O-])c1ccc(-c2cnc(SC(c3ccccc3)c3ccccc3)[nH]2)cc1	54.4*	36.9	-5.2	0.0	38.3	16.6	18.2	12.2	68.0*	12.0
O=C(Nc1cccc(Cl)c1)c1ccc(F)c(S(=O)(=O)NCc2ccc3c(c2)OCO3)c1	83.2*	59.2*	0.7	6.2	0.3	-6.2	48.2*	-0.5	75.8*	-6.2
CN1C(=O)SC(Nc2ccccc2)C1=O (configuration not stated)	3.3	-14.4	0.4	0.5	-23.9	-0.9	x	x	x	x
CCOc1ccccc1C(=O)N[C@H](C(=O)NCc1ccccc1)C(C)C	15.8	-32.9	-1.0	2.5	-10.0	-3.6	x	x	x	x
CCOC(=O)c1cn(Cc2ccc(Br)cc2)nn1	5.1	-13.8	2.6	-0.4	-2.3	-4.8	x	x	x	x
CCCCNC(=O)[C@@H]1CC=C[C@@H]2CCN(Cc3ccc(Cl)c(Cl)c3)C(=O)[C@@H]21	90.7*	47.5*	-2.2	4.5	7.3	-10.6	28.5	-4.3	75.3*	-1.9
O=C(Nc1ccccc1)c1cc(C2CCCCN2C(=O)c2ccc3c(c2)CCO3)on1 (configuration not stated)	x	x	-7.1	1.8	-4.8	x	x	x	x	x
CCN(C(=O)CO/N=C/c1ccc(OC)cc1OC)c1c(N)n(Cc2ccccc2)c(=O)[nH]c1=O	92.2*	69.0*	-1.2	0.1	-1.3	-24.9	66.6*	-9.2	92.5*	-2.1
O=C(NCCc1nnc2ccc(SCC(=O)N3CCCC3)nn12)c1ccccc1	6.5	-4.1	-6.2	-0.5	-9.3	-7.0	x	x	x	x
CNC(=O)C1CN(C(=O)c2cccc(S(=O)(=O)N3c4ccccc4CC3C)c2)c2ccccc2O1 (configuration not stated)	40.1*	36.4	-1.6	0.5	2.9	-12.5	19.9	-8.5	59.0*	-5.0
CC(CC(=O)Nc1cccc(S(=O)(=O)N2CCCCC2)c1)c1ccccc1 (configuration not stated)	29.2*	34.8	-3.9	6.0	16.4	-7.8	3.5	-12.9	49.4	2.6
O=S(=O)(CCOc1ccccc1)c1nc2ccccc2[nH]1	85.7*	32.9	0.2	6.0	6.5	-16.9	15.2	-1.8	54.0	-0.9
CC(=O)c1ccc(NC(=O)CO/N=C(\C)c2cccs2)cc1	10.3	-16.7	-2.7	-0.1	1.3	-2.6	x	x	x	x
COCCOc1ccc(C(F)(F)F)cc1NC(=O)c1ccccc1F	11.9	-10.6	-7.0	-1.4	-6.7	-2.5	x	x	x	x
SMILES	OX1R antag-1	OX1R antag-2	GalR3 antagonist	TAAR1 ag	TAAR1 antagonist	CHO parental Ca	OX1R Ca confirm	CHO Ca triplic	OX1R HTRF conf	CHO-K1 HTRF
Cc1cccc2nc(-c3cccc(NC(=O)Cc4ccccc4)c3)cn12	32.4	-41.0	-3.6	-1.1	-5.4	-25.5	x	x	x	x
Cc1nc2ccc(-c3nc4ccccc4o3)cc2[nH]1	105.0*	49.9*	1.7	1.4	4.8	-5.7	33.4*	-2.0	93.6*	1.4
COc1ccc(C)cc1NC(=O)c1ccccc1NS(=O)(=O)c1ccc(Cl)s1	62.4*	22.9	-3.8	3.5	18.6	28.4	8.6	46.2*	41.9	9.2
COc1cccc(NC(=O)CN2C(=O)C(c3ccc(C)cc3)=NC23CCCCCC3)c1	75.2*	41.4*	-3.1	2.4	-5.2	-27.7	47.4*	0.4	87.2*	2.7
COc1ccc(NC(=O)COC(=O)c2ccc(F)cc2F)cc1	10.1	3.2	-3.5	2.2	-10.1	-2.3	x	x	x	x
Cc1ccnc2ccc(-c3nc4ccccc4o3)cc12	92.0*	40.8*	-4.8	12.4	0.3	-24.9	48.1*	-18.2	93.6*	9.5
CCn1c(SCc2nc(-c3ccccc3)no2)nnc1-c1cccs1	31.2	-7.5	-1.1	8.8	-4.8	-24.6	x	x	x	x
